Source: ChEMBL document CHEMBL1125210, “Benzylated 1,2,3-triazoles as anticoccidiostats” (J Med Chem, 1991)

How the values were obtained:
Gallus gallus [1] = species: Gallus gallus; assay: The compound was tested for anti-coccidial activity in chicken against Eimeria acervulina; assay type: organism-based; conditions: in vivo
Outline: (§1)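 3-Day-old chicks infected separately with E. tenella or E. acervulina; test compound given mixed in the feed at the stated rates. Activity was scored as percent suppression of oocyst production versus infected, unmedicated controls. Toxicity was judged from average weight gain relative to uninfected controls.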

Gallus gallus [2] = species: Gallus gallus; assay: The compound was tested for anti-coccidial activity in chicken against Eimeria tenella; assay type: organism-based; conditions: in vivo
Outline: (§2)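 Test article mixed into the feed at the stated rates and given to 3-day-old chicks infected with […]. Each Eimeria species was inoculated separately. Activity was scored as percent suppression of oocyst output relative to infected, unmedicated controls. Toxicity was judged from average weight gain relative to uninfected controls.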

Gallus gallus [3] = species: Gallus gallus; assay: The compound was tested for anti-coccidial activity in chicken against Eimeria brunetti (FS-103) measured at dose 30 (ppm in diet); assay type: functional
Gallus gallus [4] = species: Gallus gallus; assay: The compound was tested for anti-coccidial activity in chicken against Eimeria acervulina (DP-761) measured at dose 45 (ppm in diet); assay type: functional
Gallus gallus [5] = species: Gallus gallus; assay: The compound was tested for anti-coccidial activity in chicken against Eimeria brunetti (FS-103) measured at dose 7.5 (ppm in diet); assay type: functional
Gallus gallus [6] = species: Gallus gallus; assay: The compound was tested for anti-coccidial activity in chicken against Eimeria acervulina (DP-761) measured at dose 60 (ppm in diet); assay type: functional
Gallus gallus [7] = species: Gallus gallus; assay: The compound was tested for anti-coccidial activity in chicken against Eimeria acervulina (DP-761) measured at dose 7.5 (ppm in diet); assay type: functional
Gallus gallus [8] = species: Gallus gallus; assay: The compound was tested for anti-coccidial activity in chicken against Eimeria tenella (DP-761) measured at dose 30 (ppm in diet); assay type: functional; outline: as §2
Gallus gallus [9] = species: Gallus gallus; assay: The compound was tested for anti-coccidial activity in chicken against Eimeria acervulina (DP-761) measured at dose 15 (ppm in diet); assay type: functional
Gallus gallus [10] = species: Gallus gallus; assay: The compound was tested for anti-coccidial activity in chicken against Eimeria acervulina (DP-761) measured at dose 30 (ppm in diet); assay type: functional
Gallus gallus [11] = species: Gallus gallus; assay: The compound was tested for anti-coccidial activity in chicken against Eimeria necatrix (Aquet) measured at dose 60 (ppm in diet); assay type: functional
Gallus gallus [12] = species: Gallus gallus; assay: The compound was tested for anti-coccidial activity in chicken against Eimeria brunetti (FS-103) measured at dose 60 (ppm in diet); assay type: functional
Gallus gallus [13] = species: Gallus gallus; assay: The compound was tested for anti-coccidial activity in chicken against Eimeria brunetti (FS-103) measured at dose 15 (ppm in diet); assay type: functional
Gallus gallus [14] = species: Gallus gallus; assay: The compound was tested for anti-coccidial activity in chicken against Eimeria maxima (DP-776) measured at dose 45 (ppm in diet); assay type: functional
Gallus gallus [15] = species: Gallus gallus; assay: The compound was tested for anti-coccidial activity in chicken against Eimeria praecox (DP-785) measured at dose 7.5 (ppm in diet); assay type: functional
Eimeria acervulina = assay: Anticoccidial activity in chicken against Eimeria acervulina.; assay type: functional; design: Reduction: concentration or dose not given beside the values; outline: as §1
Gallus gallus [16] = species: Gallus gallus; assay: The compound was tested for anti-coccidial activity in chicken against Eimeria maxima (DP-776) measured at dose 7.5 (ppm in diet); assay type: functional
Gallus gallus [17] = species: Gallus gallus; assay: The compound was tested for anti-coccidial activity in chicken against Eimeria maxima (DP-776) measured at dose 30 (ppm in diet); assay type: functional
Gallus gallus [18] = species: Gallus gallus; assay: The compound was tested for anti-coccidial activity in chicken against Eimeria necatrix (Aquet) measured at dose 15 (ppm in diet); assay type: functional
Eimeria tenella = assay: Anticoccidial activity in chicken against E. tenella; assay type: functional; design: Reduction: concentration or dose not given beside the values; outline: as §1
Gallus gallus [19] = species: Gallus gallus; assay: The compound was tested for anti-coccidial activity in chicken against Eimeria praecox (DP-785) measured at dose 60 (ppm in diet); assay type: functional
Gallus gallus [20] = species: Gallus gallus; assay: The compound was tested for anti-coccidial activity in chicken against Eimeria maxima (DP-776) measured at dose 60 (ppm in diet); assay type: functional
Gallus gallus [21] = species: Gallus gallus; assay: The compound was tested for anti-coccidial activity in chicken against Eimeria necatrix (Aquet) measured at dose 30 (ppm in diet); assay type: functional
Gallus gallus [22] = species: Gallus gallus; assay: The compound was tested for anti-coccidial activity in chicken against Eimeria necatrix (Aquet) measured at dose 7.5 (ppm in diet); assay type: functional
Gallus gallus [23] = species: Gallus gallus; assay: The compound was tested for anti-coccidial activity in chicken against Eimeria praecox (DP-785) measured at dose 15 (ppm in diet); assay type: functional
Gallus gallus [24] = species: Gallus gallus; assay: The compound was tested for anti-coccidial activity in chicken against Eimeria tenella (DP-761) measured at dose 45 (ppm in diet); assay type: functional; outline: as §2
Gallus gallus [25] = species: Gallus gallus; assay: The compound was tested for anti-coccidial activity in chicken against Eimeria maxima (DP-776) measured at dose 15 (ppm in diet); assay type: functional
Gallus gallus [26] = species: Gallus gallus; assay: The compound was tested for anti-coccidial activity in chicken against Eimeria tenella (DP-761) measured at dose 60 (ppm in diet); assay type: functional; outline: as §2
Gallus gallus [27] = species: Gallus gallus; assay: The compound was tested for anti-coccidial activity in chicken against Eimeria brunetti (FS-103) measured at dose 45 (ppm in diet); assay type: functional
Gallus gallus [28] = species: Gallus gallus; assay: The compound was tested for anti-coccidial activity in chicken against Eimeria necatrix (Aquet) measured at dose 45 (ppm in diet); assay type: functional
Gallus gallus [29] = species: Gallus gallus; assay: The compound was tested for anti-coccidial activity in chicken against Eimeria praecox (DP-785) measured at dose 45 (ppm in diet); assay type: functional
Gallus gallus [30] = species: Gallus gallus; assay: The compound was tested for anti-coccidial activity in chicken against Eimeria tenella (DP-761) measured at dose 7.5 (ppm in diet); assay type: functional; outline: as §2
Gallus gallus [31] = species: Gallus gallus; assay: The compound was tested for anti-coccidial activity in chicken against Eimeria tenella (DP-761) measured at dose 15 (ppm in diet); assay type: functional; outline: as §2
Gallus gallus [32] = species: Gallus gallus; assay: The compound was tested for anti-coccidial activity in chicken against Eimeria praecox (DP-785) measured at dose 30 (ppm in diet); assay type: functional
Gallus gallus [33] = species: Gallus gallus; assay: The compound was tested for anti-coccidial activity in chicken against Eimeria tenella (DP-761) measured at dose 121 (ppm in diet); assay type: functional; outline: as §2
Gallus gallus [34] = species: Gallus gallus; assay: The compound was tested for anti-coccidial activity in chicken against Eimeria maxima (DP-776) measured at dose 121 (ppm in diet); assay type: functional
Gallus gallus [35] = species: Gallus gallus; assay: The compound was tested for anti-coccidial activity in chicken against Eimeria hagani (DP-786) measured at dose 121 (ppm in diet); assay type: functional
Gallus gallus [36] = species: Gallus gallus; assay: The compound was tested for anti-coccidial activity in chicken against Eimeria acervulina (DP-761) measured at dose 121 (ppm in diet); assay type: functional
Gallus gallus [37] = species: Gallus gallus; assay: The compound was tested for anti-coccidial activity in chicken against Eimeria mitis (LS-84) measured at dose 121 (ppm in diet); assay type: functional
Gallus gallus [38] = species: Gallus gallus; assay: The compound was tested for anti-coccidial activity in chicken against Eimeria brunetti (FS-103) measured at dose 121 (ppm in diet); assay type: functional
Gallus gallus [39] = species: Gallus gallus; assay: The compound was tested for anti-coccidial activity in chicken against Eimeria praecox (DP-785) measured at dose 121 (ppm in diet); assay type: functional

In the case of `NC(=O)c1c(N)nnn1Cc1cc(Cl)c(C(=O)c2ccc(Cl)cc2)c(Cl)c1`, the minimum effective dose (Gallus gallus [1]) was > 500 ppm and the minimum effective dose (Gallus gallus [2]) was > 500 ppm.

`NC(=O)c1nnn(Cc2cc(Cl)c(C(=O)c3ccc(Cl)cc3)c(Cl)c2)c1N` [CARBOXYAMIDOTRIAZOLE] showed a Reduction (Gallus gallus [3]) of 100%, a Reduction (Gallus gallus [4]) of 99.9% and a Reduction (Gallus gallus [5]) of 58%. For the same compound, the Reduction (Gallus gallus [6]) was 99.9%, the Reduction (Gallus gallus [7]) was 21% and the Reduction (Gallus gallus [8]) was 98%. It also gave a Reduction (Gallus gallus [9]) of 98%, a Reduction (Gallus gallus [10]) of 99.9% and a Reduction (Gallus gallus [11]) of 100%. It also gave a Reduction (Gallus gallus [12]) of 100%, a Reduction (Gallus gallus [13]) of 95% and a Reduction (Gallus gallus [14]) of 99.9%. For the same compound, the Reduction (Gallus gallus [15]) was 72%, the Reduction (Eimeria acervulina) was 90% and the Reduction (Gallus gallus [16]) was 99.9%. The Reduction (Gallus gallus [17]) was 99.9%, the Reduction (Gallus gallus [18]) was 88% and the Reduction (Eimeria tenella) was 80%. It also gave a Reduction (Gallus gallus [19]) of 100%, a Reduction (Gallus gallus [20]) of 99.9% and a Reduction (Gallus gallus [21]) of 100%. It also gave a Reduction (Gallus gallus [22]) of 12%, a Reduction (Gallus gallus [23]) of 98% and a Reduction (Gallus gallus [24]) of 99.9%. For the same compound, the Reduction (Gallus gallus [25]) was 99.9%, the Reduction (Gallus gallus [26]) was 99.9% and the Reduction (Gallus gallus [27]) was 100%. For the same compound, the Reduction (Gallus gallus [28]) was 100%, the Reduction (Gallus gallus [29]) was 100% and the Reduction (Gallus gallus [30]) was 60%. The Reduction (Gallus gallus [31]) was 83% and the Reduction (Gallus gallus [32]) was 100%.

With `CC[C@@]1([C@@H]2O[C@@H]([C@H]3O[C@@](O)(CO)[C@H](C)C[C@@H]3C)C[C@@H]2C)CC[C@H]([C@]2(C)CC[C@]3(C[C@H](O)[C@@H](C)[C@@H]([C@@H](C)[C@@H](OC)[C@H](C)C(=O)O)O3)O2)O1` [MONENSIN] the Reduction (Gallus gallus [33]) was 100%, the Reduction (Gallus gallus [34]) was 73% and the Reduction (Eimeria acervulina) was 80%. For the same compound, the Reduction (Gallus gallus [35]) was 19%, the Reduction (Gallus gallus [36]) was 4% and the Reduction (Eimeria tenella) was 80%. For the same compound, the Reduction (Gallus gallus [37]) was 72%, the Reduction (Gallus gallus [38]) was 100% and the Reduction (Gallus gallus [39]) was 19%.
